Active and inactive are the calls of the source. The calls are words filed in the database; no cut-off is given here.
Experiments:
[1] = system: Vaccinia virus; test: Inhibition of Vaccinia virus DNA synthesis in by rapid plate assay; type: functional, organism-based; details: Orthopoxvirus vaccinia
[2] = Cytotoxicity against african green monkey BSC1 cells after 20 hrs WST-1 based assay; type: cell-based, BSC-1; details: chlorocebus aethiops, read-out: TC50
Outline: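 Uninfected BS-C-1 cells in phenol red-free medium, seeded 5000 (20 h), 1000 (3-day) or 200 (5-day) cells/well, exposed next day to compound in two-fold serial dilutions (top 200 µM; 1% DMSO final) at 37°C. WST-1 added 30 min, A450 read. Triplicates; percent cytotoxicity vs DMSO fitted four-parameter sigmoidal for TC50.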

[3] = system: Vaccinia virus; test: Antiviral activity against Vaccinia virus WR in BSC1 cells assessed as reduction in plaque formation after 20 hrs; type: functional, organism-based; details: Orthopoxvirus vaccinia, BSC-1, 20 h
[4] = system: Vaccinia virus; test: Antiviral activity against Vaccinia virus WR in BSC1 cells assessed as protection from virus-induced lysis of cell monolayer after 20 hrs; type: functional, organism-based; details: Orthopoxvirus vaccinia, BSC-1, 20 h
[5] = system: Vaccinia virus; test: Antiviral activity against Vaccinia virus WR in BSC1 cells assessed as retention of antiviral potency by measuring exogenous double stranded DNA trapping; type: functional, organism-based; details: Orthopoxvirus vaccinia, BSC-1

Structure (SMILES)	IC50 [1] [µM]	CC50 at 20 h [2] [µM]	EC50 [3] [µM]	EC50 [4] [µM]	Activity [5]
O=C(O)c1ccc2c(c1)NC(=O)C(CSCc1ccccc1Cl)N2 (stereo unspecified)	450	> 200	–	–	–
O=C1NC(=S)N(c2ccccc2)C(=O)/C1=C\C=C\c1ccco1	143	> 200	50	–	–
CC(C)c1ccc(C2Nc3ccc(C(=O)O)cc3C3C=CCC32)cc1 (stereo unspecified)	100	> 200	100	–	–
C/N=C1/c2c(C)c3cc(OC)ccc3n2CCN1C	89	> 200	75	–	–
CCN1C(=O)/C(=C\C=C\c2ccco2)C(=O)NC1=S	160	72	12	–	–
CCN1/C(=C/c2ccc3ccccc3[n+]2CC)Sc2cc(NC(C)=O)ccc21	15	> 200	200	–	–
CN1CCN(c2cc(-c3ccc(F)cc3)nc(-c3ccccc3)n2)CC1	–	23	6	12	inactive
CCOC(=O)c1cc(-c2ccccc2)n(-c2ccc(C(=O)O)cc2)c1C	120	> 200	100	–	–
OCC(O)Cn1c2ccc(Br)cc2c2cc(Br)ccc21 (stereo unspecified)	–	29	10	23	inactive
O=C(O)c1cc(-c2cccs2)nc2ccc(Br)cc12	63	> 200	100	–	–
CN(c1ccccc1C(=O)O)S(=O)(=O)c1ccc2c3c(cccc13)C(=O)N2	75	> 200	–	–	–
C=C1C(C(=O)NCc2ccco2)C1C(=O)NCc1ccco1 (stereo unspecified)	272	> 200	–	–	–
CC1CCN(CCCNC(=O)c2cc3c(=O)n(C)c4ccccc4c3s2)CC1	19	75	–	–	–
COc1ccc(Nc2cc(C(F)(F)F)ccc2Cl)c(C(=O)O)c1	29	> 200	100	–	–
CCN(CC)Cn1nc2c3c(cccc3c1=O)-c1ccccc1-2	25	133	25	14	inactive
Cc1c(C)n(CCN(C)C)c2ccc(C(=O)OCCN(C)C)cc12 [AMINDOCATE]	26	> 200	75	–	–

Structure (SMILES)	IC50 [1] [µM]	CC50 at 20 h [2] [µM]	EC50 [3] [µM]	EC50 [4] [µM]	Activity [5]
N=C(N)Nc1nc(-c2ccccc2)c2ccccc2n1	21	49	50	–	–
CN(C)/C=C/C=C1C(=O)CCCC1=O	86	> 200	–	–	–
Cc1ccc(C)n1-c1cccc(C(=O)O)c1	100	> 200	–	–	–
C[n+]1ccc(/C=C/c2ccc3c(c2)OCO3)c2ccccc21	24	> 200	75	–	–
COc1ccc2c(C)nc(NC(=N)/N=C(\C)c3ccccc3C(=O)O)nc2c1	13	164	50	–	–
O=C1N=C(Nc2cccc(C(=O)O)c2)S/C1=C\c1ccc(-c2ccc(C(=O)O)cc2)o1	30	> 200	–	–	–
c1ccc(CNc2ccc3c(ccc4c5ccccc5[nH]c34)n2)cc1	114	26	10	–	–
CCOC(=O)c1c(NC(=O)/C=C/C(=O)O)sc(C)c1-c1ccccc1	374	159	25	30	Active
Cc1nc2ccccc2c2oc(C(=O)NCCN(C)C3CCCCC3)cc12	–	143	25	41	inactive
O=C(O)c1cc(Cc2ccc(O)c(C(=O)O)c2)ccc1O	51	> 200	–	–	–
CCN1CCCC1CNC(=O)c1ccc2c(c1)sc1nc(-c3cccc(OC)c3)cn12 (stereo unspecified)	47	75	50	–	–
CC1=NN(c2cccc(C(=O)O)c2)C(=O)/C1=C\c1ccc(-c2cccc(Cl)c2C)o1	14	> 200	50	–	–
COc1ccc(Nc2nc(N3CCN(C)CC3)nc3ccccc23)c(OC)c1	–	192	40	18	inactive
COc1ccc2cc3cc(C(=O)NCCN(C)C)oc3nc2c1	–	> 200	75	–	–
CCN1CCCC1CNC(=O)c1cc2c(=O)n(C)c3ccccc3c2n1C (stereo unspecified)	–	135	100	98	inactive
O=C(/C=C/c1ccco1)/C=C/c1ccco1	25	> 200	75	–	–
